Assay results taken from ChEMBL document CHEMBL1123103, “Pyrimidinones. 1. 2-Amino-5-halo-6-aryl-4(3H)-pyrimidinones. Interferon-inducing antiviral agents” (1985).

Columns and labels:
Assay type in all cases: functional
Semliki Forest virus [1] = assay: Antiviral activity against Forest virus (SFV)
In short: (§1)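 ICR or CD-1 mice of both sexes got one drug dose by the route in the line (ip, po or sc). The drug was a suspension in 0.9% NaCl or in a CMC/polysorbate 80/benzyl alcohol/NaCl vehicle. […] Deaths were recorded daily for 6 days, 24 mice/group. ED50 is the minimal dose protecting 50% of mice, by probit analysis.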

Mus musculus [2] = assay: The compound was evaluated for the serum interferon response from a single 800 mg/kg intraperitoneal administration in vesicular stomatitis virus on […] cells; range 500-1000 units/mL
In short: (§2)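 Mice got a single ip 800 mg/kg dose. Blood was drawn 3, 6, 8 and 12 h later from five mice per group and pooled. Interferon titer was measured by plaque reduction with vesicular stomatitis virus on L929 cells. Titer is the reciprocal serum dilution cutting plaques by 50% versus untreated cultures. Peak response within 24 h was banded: ≥2000, ~500-1000, ~50-500, ~10-50 U/mL.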

Semliki Forest virus [3] = assay: Effective dose administered perorally againist Forest virus infected mice; details: po; in short: as §1
Human alphaherpesvirus 1 = assay: Intraperitoneal administration against herpes simplex virus type-1 (HSV-1) infected mice
In short: (§3)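 ICR or CD-1 mice got drug ip in saline as the total daily dose (mg/kg/day). It was split into doses at -40, -28, -20, -3 and +3 h relative to ip inoculation with 5.6×10^4 pfu HSV-1. Mice were followed for 22 days, 15/group. Protection index = (control mortality − treated mortality)/control mortality; >0.25 counted active. Only the lowest protective dose is recorded.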

Semliki Forest virus [4] = assay: Effective dose administered subcutaneously againist Forest virus infected mice; details: sc; in short: as §1
Mus musculus [5] = assay: Protection index after intraperitoneal administration (50 mg/kg/day) against herpes simplex virus type-1 (HSV-1) infected mice [protection index=(control mortality-treated mortality)/control mortality]; in short: as §3
[6] = test system: Vesicular stomatitis virus; assay: Evaluation for serum interferon response from a single 800 mg/kg intraperitoneal administration in vesicular stomatitis virus on […] cells.; in short: as §2
Mus musculus [7] = assay: Evaluation for serum interferon response from a single 800 mg/kg intraperitoneal administration in vesicular stomatitis virus on […] cells; Range 10-50 units/mL; in short: as §2
Mus musculus [8] = assay: The compound was evaluated for the serum interferon response from a single 800 mg/kg intraperitoneal administration in vesicular stomatitis virus on […] cells; Range 500-1000 units/mL; in short: as §2
Mus musculus [9] = assay: The compound was evaluated for the serum interferon response from a single 800 mg/kg intraperitoneal administration in vesicular stomatitis virus on […] cells; Range 50-500 units/mL; in short: as §2
Mus musculus [10] = assay: The compound was evaluated for the serum interferon response from a single 800 mg/kg intraperitoneal administration in vesicular stomatitis virus on […] cells; range 50-500; in short: as §2
Mus musculus [11] = assay: Protection index after intraperitoneal administration (25 mg/kg/day) against herpes simplex virus type-1 (HSV-1) infected mice [protection index=(control mortality-treated mortality)/control mortality]; in short: as §3

Q: How did the ED50 (Semliki Forest virus [1]) turn out when `Cc1ccccc1-c1nc(N)nc(O)c1Cl` was run?
A: The ED50 was 130 mg/kg.

Q: And the IFN (Mus musculus [2])?
A: The IFN was 500 units/mL.

Q: And the ED50 (Semliki Forest virus [3])?
A: Its ED50 is greater than 400 mg/kg.

Q: And the Protection index (Human alphaherpesvirus 1)?
A: The Protection index was 0.13.

Q: What about the ED50 (Semliki Forest virus [4]) of the same compound?
A: The ED50 was 350 mg/kg.

Q: What does the source list for `COc1cccc(-c2nc(N)nc(O)c2Cl)c1`?
A: ED50 (Semliki Forest virus [1]): 15 mg/kg; ED50 (Semliki Forest virus [3]): > 400 mg/kg; Protection index (Mus musculus [5]): 0.92; IFN [6]: 50 units/mL; ED50 (Semliki Forest virus [4]): 205 mg/kg

Q: With `COc1cccc(-c2nc(N)nc(O)c2I)c1` as the compound, how does the ED50 (Semliki Forest virus [1]) read?
A: Its ED50 is 40 mg/kg.

Q: What about the ED50 (Semliki Forest virus [3]) of the same compound?
A: Its ED50 is greater than 400 mg/kg.

Q: What about the Protection index (Mus musculus [5]) of the same compound?
A: Its Protection index is 0.54.

Q: And the IFN (Mus musculus [7])?
A: Its IFN is 10 units/mL.

Q: And the ED50 (Semliki Forest virus [4])?
A: Its ED50 is greater than 400 mg/kg.

Q: For `Nc1nc(O)c(I)c(-c2ccccc2F)n1`, which ED50 (Semliki Forest virus [1]) is on record?
A: Its ED50 is 105 mg/kg.

Q: What about the IFN (Mus musculus [2]) of the same compound?
A: Its IFN is 500 units/mL.

Q: And the ED50 (Semliki Forest virus [3])?
A: Its ED50 is greater than 400 mg/kg.

Q: And the Protection index (Mus musculus [5])?
A: The Protection index was 0.67.

Q: And the ED50 (Semliki Forest virus [4])?
A: The ED50 was greater than 400 mg/kg.

Q: For `Nc1nc(O)c(Br)c(-c2ccc(F)cc2)n1`, which ED50 (Semliki Forest virus [1]) is on record?
A: The ED50 was 160 mg/kg.

Q: What about the ED50 (Semliki Forest virus [3]) of the same compound?
A: Its ED50 is greater than 400 mg/kg.

Q: What about the Protection index (Human alphaherpesvirus 1) of the same compound?
A: Its Protection index is 0.46.

Q: And the IFN (Mus musculus [8])?
A: The IFN was 500 units/mL.

Q: And the ED50 (Semliki Forest virus [4])?
A: The ED50 was greater than 400 mg/kg.

Q: For `COc1cccc(-c2nc(N)nc(O)c2Br)c1`, which ED50 (Semliki Forest virus [1]) is on record?
A: The ED50 was 10 mg/kg.

Q: And the ED50 (Semliki Forest virus [3])?
A: Its ED50 is greater than 400 mg/kg.

Q: What about the Protection index (Mus musculus [5]) of the same compound?
A: Its Protection index is 0.62.

Q: What about the IFN [6] of the same compound?
A: The IFN was 50 units/mL.

Q: What about the ED50 (Semliki Forest virus [4]) of the same compound?
A: Its ED50 is 55 mg/kg.

Q: For `Nc1nc(O)c(Br)c(-c2cccc(C(F)(F)F)c2)n1`, which ED50 (Semliki Forest virus [1]) is on record?
A: The ED50 was 200 mg/kg.

Q: And the ED50 (Semliki Forest virus [3])?
A: Its ED50 is greater than 400 mg/kg.

Q: And the Protection index (Human alphaherpesvirus 1)?
A: The Protection index was 0.53.

Q: And the IFN (Mus musculus [9])?
A: The IFN was 50 mL.

Q: What about the ED50 (Semliki Forest virus [4]) of the same compound?
A: Its ED50 is greater than 400 mg/kg.

Q: Which results are given for `Nc1nc(O)c(Br)c(-c2ccccc2F)n1`?
A: ED50 (Semliki Forest virus [1]): 25 mg/kg; ED50 (Semliki Forest virus [3]): > 400 mg/kg; Protection index (Mus musculus [5]): 0.69; IFN [6]: 50 units/mL; ED50 (Semliki Forest virus [4]): 200 mg/kg

Q: With `Nc1nc(O)c(Cl)c(-c2cc(F)ccc2F)n1` as the compound, how does the ED50 (Semliki Forest virus [1]) read?
A: The ED50 was 165 mg/kg.

Q: What about the ED50 (Semliki Forest virus [3]) of the same compound?
A: The ED50 was greater than 400 mg/kg.

Q: And the IFN (Mus musculus [8])?
A: The IFN was 500 units/mL.

Q: What does the source list for `Nc1nc(O)c(I)c(-c2cccc(Br)c2)n1`?
A: IFN (Mus musculus [10]): 500 mL; ED50 (Semliki Forest virus [1]): 65 mg/kg; ED50 (Semliki Forest virus [3]): > 400 mg/kg; ED50 (Semliki Forest virus [4]): 90 mg/kg

Q: For `Nc1nc(O)c(Br)c(-c2cccc(F)c2)n1`, which ED50 (Semliki Forest virus [1]) is on record?
A: Its ED50 is 70 mg/kg.

Q: And the Protection index (Mus musculus [11])?
A: The Protection index was 0.64.

Q: And the ED50 (Semliki Forest virus [3])?
A: The ED50 was 175 mg/kg.

Q: And the IFN [6]?
A: The IFN was “>=2000 ml”.

Q: What about the ED50 (Semliki Forest virus [4]) of the same compound?
A: The ED50 was 155 mg/kg.

Q: Which ED50 (Semliki Forest virus [1]) does the source give for `Nc1nc(O)c(Cl)c(-c2cccc(F)c2)n1` here?
A: The ED50 was 30 mg/kg.

Q: What about the Protection index (Mus musculus [11]) of the same compound?
A: The Protection index was 0.61.

Q: What about the ED50 (Semliki Forest virus [3]) of the same compound?
A: The ED50 was greater than 400 mg/kg.

Q: And the IFN [6]?
A: Its IFN is “>=2000 ml”.

Q: And the ED50 (Semliki Forest virus [4])?
A: The ED50 was 100 mg/kg.

Q: For `Nc1nc(O)c(Cl)c(-c2cccc(F)c2F)n1`, which ED50 (Semliki Forest virus [1]) is on record?
A: Its ED50 is 70 mg/kg.

Q: What about the ED50 (Semliki Forest virus [3]) of the same compound?
A: Its ED50 is 200 mg/kg.

Q: And the Protection index (Human alphaherpesvirus 1)?
A: The Protection index was 0.93.

Q: And the IFN (Mus musculus [8])?
A: The IFN was 500 units/mL.

Q: `Nc1nc(O)c(I)c(-c2cccc(Cl)c2)n1` was tested. Which ED50 (Semliki Forest virus [1]) did it give?
A: The ED50 was 35 mg/kg.

Q: What about the ED50 (Semliki Forest virus [3]) of the same compound?
A: Its ED50 is greater than 400 mg/kg.

Q: What about the Protection index (Human alphaherpesvirus 1) of the same compound?
A: Its Protection index is 0.65.

Q: And the IFN (Mus musculus [8])?
A: The IFN was 500 units/mL.

Q: What about the ED50 (Semliki Forest virus [4]) of the same compound?
A: Its ED50 is 250 mg/kg.

Q: With `Nc1nc(O)c(Cl)c(-c2ccccc2F)n1` as the compound, how does the ED50 (Semliki Forest virus [1]) read?
A: The ED50 was 105 mg/kg.

Q: What about the ED50 (Semliki Forest virus [3]) of the same compound?
A: The ED50 was 105 mg/kg.

Q: And the Protection index (Mus musculus [5])?
A: The Protection index was 0.69.

Q: What about the IFN [6] of the same compound?
A: The IFN was “>=2000 ml”.

Q: What about the ED50 (Semliki Forest virus [4]) of the same compound?
A: The ED50 was 115 mg/kg.

Q: Which ED50 (Semliki Forest virus [1]) does the source give for `Nc1nc(O)c(I)c(-c2cccc(F)c2)n1` here?
A: The ED50 was 10 mg/kg.

Q: What about the Protection index (Mus musculus [11]) of the same compound?
A: Its Protection index is 0.25.

Q: And the ED50 (Semliki Forest virus [3])?
A: The ED50 was greater than 400 mg/kg.

Q: And the IFN (Mus musculus [8])?
A: The IFN was 500 units/mL.

Q: What about the ED50 (Semliki Forest virus [4]) of the same compound?
A: The ED50 was 80 mg/kg.

Q: Which IFN (Mus musculus [10]) does the source give for `Nc1nc(O)c(Br)c(-c2cccc(Br)c2)n1` here?
A: The IFN was 500 mL.

Q: What about the ED50 (Semliki Forest virus [1]) of the same compound?
A: Its ED50 is 110 mg/kg.

Q: And the ED50 (Semliki Forest virus [3])?
A: Its ED50 is greater than 400 mg/kg.

Q: What about the Protection index (Human alphaherpesvirus 1) of the same compound?
A: The Protection index was 0.47.

Q: And the ED50 (Semliki Forest virus [4])?
A: Its ED50 is greater than 400 mg/kg.

Q: What does the source list for `Nc1nc(O)c(I)c(-c2cnccn2)n1`?
A: ED50 (Semliki Forest virus [1]): 275 mg/kg; IFN (Mus musculus [2]): 500 units/mL; ED50 (Semliki Forest virus [3]): > 400 mg/kg; ED50 (Semliki Forest virus [4]): > 400 mg/kg

Q: Which results are given for `Nc1nc(O)c(Cl)c(-c2cnccn2)n1`?
A: ED50 (Semliki Forest virus [1]): 110 mg/kg; IFN (Mus musculus [2]): 500 units/mL; ED50 (Semliki Forest virus [3]): 395 mg/kg; Protection index (Human alphaherpesvirus 1): 0.07; ED50 (Semliki Forest virus [4]): > 400 mg/kg

Q: What does the source list for `CCCOc1cccc(-c2nc(N)nc(O)c2Br)c1`?
A: ED50 (Semliki Forest virus [1]): 100 mg/kg; ED50 (Semliki Forest virus [3]): > 400 mg/kg; Protection index (Human alphaherpesvirus 1): 0.4; IFN (Mus musculus [7]): 10 units/mL; ED50 (Semliki Forest virus [4]): > 400 mg/kg
